In ChEMBL document CHEMBL1909519, “L-Proline anchored multicomponent synthesis of novel pyrido[2,3-a]carbazoles; investigation of in vitro antimicrobial, antioxidant, cytotoxicity and structure activity relationship studies” (Eur J Med Chem, 2011):
Values after ≈ are worked out from the molar mass of the structure shown.

Legend:
Aspergillus niger [1] = assay: Antifungal activity against Aspergillus niger at 25 ug/ml after 48 hrs by agar disk diffusion assay; assay type: functional; conditions: read-out: DIZ
Procedure, shortened: (§1)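 Fungal isolates (PSG Hospital, Coimbatore) grown on Sabouraud dextrose agar; agar well diffusion with compounds in DMSO at 0 (control), 25, 50, 75, 100. DMSO negative control, fluconazole ([…]) positive control. Plates held 28 ± 2 °C for 48 h; zone of inhibition diameter recorded in mm.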

SK-OV-3 [2] = assay: Cytotoxicity against human SKOV3 cells after 48 hrs by SRB assay; assay type: functional, cell-based; conditions: SK-OV-3, 48 h
Procedure, shortened: (§2)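 Cells in RPMI-1640 with 10% heat-inactivated FBS, 1 mM NaHCO3, 2 mM L-glutamine, 37 °C, 5% CO2; seeded (B16F10 5 × 10⁴ cells/mL, others 1 × 10⁵ cells/mL), 24 h, then compounds in DMSO at 1.56–50 for 48 h, triplicate wells. TCA fixation, SRB staining 30 min, tris extraction, OD 520 nm; IC50 by linear regression, mean ± SD of three independent experiments; cisplatin positive control.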

Aspergillus niger [3] = assay: Antifungal activity against Aspergillus niger after 48 hrs by agar disk diffusion assay; assay type: functional; procedure, shortened: as §1
Candida albicans [4] = assay: Antifungal activity against Candida albicans at 25 ug/ml after 48 hrs by agar disk diffusion assay; assay type: functional; conditions: read-out: DIZ; procedure, shortened: as §1
Candida albicans [5] = assay: Antifungal activity against Candida albicans after 48 hrs by agar disk diffusion assay; assay type: functional; procedure, shortened: as §1
Escherichia coli [6] = assay: Antibacterial activity against Escherichia coli at 25 ug/ml after 24 hrs by agar disk diffusion assay; assay type: functional; conditions: read-out: DIZ
Procedure, shortened: (§3)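 Gram-negative clinical isolates (PSG Hospital, Coimbatore) tested by agar well diffusion on nutrient agar. Compounds dissolved in DMSO at 0 (control), 25, 50, 75, 100; DMSO was the negative control and ciprofloxacin ([…]) the positive control. Incubation 37 ± 2 °C for 24 h, then inhibition zone diameter measured in mm.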

Staphylococcus aureus [7] = assay: Antibacterial activity against Staphylococcus aureus after 24 hrs by agar disk diffusion assay; assay type: functional
Procedure, shortened: (§4)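 Agar well diffusion on nutrient agar against Gram-positive clinical isolates (PSG Hospital, Coimbatore). Compounds in DMSO tested at 0 (control), 25, 50, 75, 100; DMSO as solvent and negative control; ciprofloxacin ([…]) as positive control. Plates incubated 37 ± 2 °C, 24 h; zone of inhibition diameter read in mm.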

A549 = assay: Cytotoxicity against human A549 cells after 48 hrs by SRB assay; assay type: functional, cell-based; conditions: A549, 48 h; procedure, shortened: as §2
Staphylococcus aureus [8] = assay: Antibacterial activity against Staphylococcus aureus at 25 ug/ml after 24 hrs by agar disk diffusion assay; assay type: functional; conditions: read-out: DIZ; procedure, shortened: as §4
Klebsiella pneumoniae [9] = assay: Antibacterial activity against Klebsiella pneumoniae at 25 ug/ml after 24 hrs by agar disk diffusion assay; assay type: functional; conditions: read-out: DIZ; procedure, shortened: as §3
B16-F10 [10] = assay: Cytotoxicity against mouse B16F10 cells after 48 hrs by SRB assay; assay type: functional, cell-based; conditions: B16-F10, 48 h; procedure, shortened: as §2
Enterococcus faecalis [11] = assay: Antibacterial activity against Enterococcus faecalis after 24 hrs by agar disk diffusion assay; assay type: functional; procedure, shortened: as §4
[12] = tested on: Radical scavenging activity; assay: Antioxidant activity assessed as DPPH radical scavenging activity after 30 mins by micro plate reader; assay type: functional
Procedure, shortened: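 DPPH assay: various compound concentrations brought to volume with ethanol, mixed with 0.1 mM ethanolic DPPH alongside vitamin C standard; shaken 30 min at 24 °C, absorbance read at 517 nm; concentration giving 50% decrease determined.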

Enterococcus faecalis [13] = assay: Antibacterial activity against Enterococcus faecalis at 25 ug/ml after 24 hrs by agar disk diffusion assay; assay type: functional; conditions: read-out: DIZ; procedure, shortened: as §4
Klebsiella pneumoniae [14] = assay: Antibacterial activity against Klebsiella pneumoniae after 24 hrs by agar disk diffusion assay; assay type: functional; procedure, shortened: as §3
[15] = Cytotoxicity against human SK-MEL-12 cells after 48 hrs by SRB assay; assay type: functional, cell-based; procedure, shortened: as §2
Escherichia coli [16] = assay: Antibacterial activity against Escherichia coli after 24 hrs by agar disk diffusion assay; assay type: functional; procedure, shortened: as §3
HCT-15 [17] = assay: Cytotoxicity against human HCT15 cells up to 50 ug/ml after 48 hrs by SRB assay; assay type: functional, cell-based; procedure, shortened: as §2
SK-OV-3 [18] = assay: Cytotoxicity against human SKOV3 cells up to 50 ug/ml after 48 hrs by SRB assay; assay type: functional, cell-based; procedure, shortened: as §2
HCT-15 [19] = assay: Cytotoxicity against human HCT15 cells after 48 hrs by SRB assay; assay type: functional, cell-based; conditions: HCT-15, 48 h; procedure, shortened: as §2
[20] = Cytotoxicity against human SK-MEL-12 cells up to 50 ug/ml after 48 hrs by SRB assay; assay type: functional, cell-based; procedure, shortened: as §2
B16-F10 [21] = assay: Ratio of cisplatin IC50 to compound IC50 for mouse B16F10; assay type: functional
Enterococcus faecalis [22] = assay: Antibacterial activity against Enterococcus faecalis at 50 ug/ml after 24 hrs by agar disk diffusion assay; assay type: functional; conditions: read-out: DIZ; procedure, shortened: as §4
Staphylococcus aureus [23] = assay: Antibacterial activity against Staphylococcus aureus at 50 ug/ml after 24 hrs by agar disk diffusion assay; assay type: functional; conditions: read-out: DIZ; procedure, shortened: as §4
Aspergillus niger [24] = assay: Antifungal activity against Aspergillus niger at 50 ug/ml after 48 hrs by agar disk diffusion assay; assay type: functional; conditions: read-out: DIZ; procedure, shortened: as §1
Klebsiella pneumoniae [25] = assay: Antibacterial activity against Klebsiella pneumoniae at 50 ug/ml after 24 hrs by agar disk diffusion assay; assay type: functional; conditions: read-out: DIZ; procedure, shortened: as §3
Candida albicans [26] = assay: Antifungal activity against Candida albicans at 50 ug/ml after 48 hrs by agar disk diffusion assay; assay type: functional; conditions: read-out: DIZ; procedure, shortened: as §1
Escherichia coli [27] = assay: Antibacterial activity against Escherichia coli at 50 ug/ml after 24 hrs by agar disk diffusion assay; assay type: functional; conditions: read-out: DIZ; procedure, shortened: as §3

| Compound | MIC (Aspergillus niger [3]) [µg/mL] | MIC (Candida albicans [5]) [µg/mL] | MIC (Staphylococcus aureus [7]) [µg/mL] | MIC (Enterococcus faecalis [11]) [µg/mL] | IC50 [12] [µg/mL] | MIC (Klebsiella pneumoniae [14]) [µg/mL] | MIC (Escherichia coli [16]) [µg/mL] | zone of inhibition at 25 µg/mL (Aspergillus niger [1]) [mm] | zone of inhibition at 25 µg/mL (Candida albicans [4]) [mm] | zone of inhibition at 25 µg/mL (Escherichia coli [6]) [mm] | IC50 (A549) [µg/mL] | zone of inhibition at 25 µg/mL (Staphylococcus aureus [8]) [mm] | zone of inhibition at 25 µg/mL (Klebsiella pneumoniae [9]) [mm] | IC50 (B16-F10 [10]) [µg/mL] | zone of inhibition at 25 µg/mL (Enterococcus faecalis [13]) [mm] | IC50 [15] [µg/mL] | IC50 (SK-OV-3 [18]) | IC50 (HCT-15 [19]) [µg/mL] | other results |
| --- | --- | --- | --- | --- | --- | --- | --- | --- | --- | --- | --- | --- | --- | --- | --- | --- | --- | --- | --- |
| CCOC(=O)c1c(N)nc2c(c1-c1cc3ccccc3nc1Cl)CCc1c-2[nH]c2ccc(C)cc12 | > 100 | > 100 | 25 (≈ 51.8 µM) | 25 (≈ 51.8 µM) | 330.25 (≈ 684 µM) | 25 (≈ 51.8 µM) | 25 (≈ 51.8 µM) | 7 | 11 | 23 | 17.6 (≈ 36.5 µM) | 25 | 26 | 20.5 (≈ 42.4 µM) | 24 | 27.7 (≈ 57.3 µM) | – | – | IC50 (SK-OV-3 [2]): 18.6 µg/mL (≈ 38.5 µM); IC50 (HCT-15 [17]): Not Active |
| CCOC(=O)c1c(N)nc2c(c1-c1cccs1)CCc1c-2[nH]c2ccc(C)cc12 | 75 (≈ 186 µM) | 75 (≈ 186 µM) | 25 (≈ 62 µM) | 25 (≈ 62 µM) | 244.85 (≈ 607 µM) | 25 (≈ 62 µM) | 25 (≈ 62 µM) | 17 | 18 | 26 | 23.4 (≈ 58 µM) | 27 | 29 | 19.4 (≈ 48 µM) | 28 | 48.2 (≈ 119 µM) | Not Active | 22.5 (≈ 55.8 µM) | – |
| CCOC(=O)c1c(N)nc2c(c1-c1cccnc1)CCc1c-2[nH]c2ccc(C)cc12 | > 100 | > 100 | 50 (≈ 125 µM) | 50 (≈ 125 µM) | 210.34 (≈ 528 µM) | 50 (≈ 125 µM) | 50 (≈ 125 µM) | – | – | – | 43.7 (≈ 110 µM) | – | – | 29.4 (≈ 73.8 µM) | – | 24.9 (≈ 62.5 µM) | Not Active | 33.8 (≈ 84.8 µM) | zone of inhibition at 50 µg/mL (Enterococcus faecalis [22]): 17 mm; zone of inhibition at 50 µg/mL (Staphylococcus aureus [23]): 19 mm; zone of inhibition at 50 µg/mL (Aspergillus niger [24]): 4 mm; zone of inhibition at 50 µg/mL (Klebsiella pneumoniae [25]): 21 mm; zone of inhibition at 50 µg/mL (Candida albicans [26]): 9 mm; zone of inhibition at 50 µg/mL (Escherichia coli [27]): 20 mm |

Continued, in another order:

| MIC (Aspergillus niger [3]) [µg/mL] | MIC (Candida albicans [5]) [µg/mL] | MIC (Staphylococcus aureus [7]) [µg/mL] | MIC (Enterococcus faecalis [11]) [µg/mL] | IC50 [12] [µg/mL] | MIC (Klebsiella pneumoniae [14]) [µg/mL] | MIC (Escherichia coli [16]) [µg/mL] | Compound | zone of inhibition at 25 µg/mL (Aspergillus niger [1]) [mm] | zone of inhibition at 25 µg/mL (Candida albicans [4]) [mm] | zone of inhibition at 25 µg/mL (Escherichia coli [6]) [mm] | IC50 (A549) [µg/mL] | zone of inhibition at 25 µg/mL (Staphylococcus aureus [8]) [mm] | zone of inhibition at 25 µg/mL (Klebsiella pneumoniae [9]) [mm] | IC50 (B16-F10 [10]) [µg/mL] | zone of inhibition at 25 µg/mL (Enterococcus faecalis [13]) [mm] | IC50 [15] [µg/mL] | IC50 (SK-OV-3 [18]) | IC50 (HCT-15 [19]) [µg/mL] | other results |
| --- | --- | --- | --- | --- | --- | --- | --- | --- | --- | --- | --- | --- | --- | --- | --- | --- | --- | --- | --- |
| – | – | – | – | 45.94 (≈ 261 µM) | – | – | O=C1O[C@H]([C@@H](O)CO)C(O)=C1O [ASCORBIC ACID] | – | – | – | – | – | – | – | – | – | – | – | – |
| > 100 | > 100 | 25 (≈ 58.2 µM) | 25 (≈ 58.2 µM) | 140.21 (≈ 327 µM) | 25 (≈ 58.2 µM) | 25 (≈ 58.2 µM) | Cc1ccc2[nH]c3c(c2c1)CCc1c-3nc(N)c(C#N)c1-c1ccc(Br)cc1 | 6 | 7 | 22 | 35 (≈ 81.5 µM) | 24 | 25 | 2.84 (≈ 6.62 µM) | 23 | – | Not Active | 11 (≈ 25.7 µM) | IC50 [20]: Not Active; Ratio IC50 (B16-F10 [21]): 2 |
